According to ChEMBL document CHEMBL3779809, “Bioactive Enmein-Type ent-Kaurane Diterpenoids from Isodon phyllostachys” (J Nat Prod, 2016):

System: not listed separately
Test: Cytotoxicity against human SMMC7721 cells assessed as cell viability after 48 hrs by MTS assay
Assay type: functional, cell-based
Conditions: SMMC-7721, 48 h
Procedure, shortened: (§1)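 Cells grown in RPMI-1640 or DMEM with 10% FBS at 37 °C, 5% CO2. Seeded, incubated 12 h, then exposed to a range of concentrations in triplicate for 48 h. Viability read by MTS reduction to formazan. IC50 calculated by Reed and Muench method; cis-platin positive control.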

| Compound | IC50 [µM] |
| --- | --- |
| C=C1C(=O)[C@]23C[C@@H]1CC[C@H]2C12[C@H](OC)O[C@@H](O)[C@@H]1C(C)(C)CC[C@@H]2OC3=O (stereo partly specified) | 5 |
| C=C1C(=O)[C@]23C[C@@H]1CC[C@H]2C12[C@@H](OC)O[C@@H](O)[C@@H]1C(C)(C)CC[C@@H]2OC3=O (stereo partly specified) | 4.7 |
| C=C1C(=O)[C@]23C[C@@H]1CC[C@H]2C12C(O)O[C@@H](O)[C@@H]1C(C)(C)CC[C@@H]2OC3=O (stereo partly specified) | 31.8 |
| C=C1C(=O)[C@@]23C[C@@H]1C[C@H]1O[C@@H]4OC[C@]5([C@H](CCC(C)(C)[C@@H]45)OC2=O)[C@H]13 | 15.8 |

System: SW480
Test: Cytotoxicity against human SW480 cells assessed as cell viability after 48 hrs by MTS assay
Assay type: functional, cell-based
Conditions: SW480, 48 h
Procedure, shortened: as §1

| Compound | IC50 [µM] |
| --- | --- |
| C=C1C(=O)[C@]23C[C@@H]1CC[C@H]2C12[C@H](OC)O[C@@H](O)[C@@H]1C(C)(C)CC[C@@H]2OC3=O (stereo partly specified) | 4.6 |
| C=C1C(=O)[C@]23C[C@@H]1CC[C@H]2C12[C@@H](OC)O[C@@H](O)[C@@H]1C(C)(C)CC[C@@H]2OC3=O (stereo partly specified) | 3.9 |
| C=C1C(=O)[C@]23C[C@@H]1CC[C@H]2C12C(O)O[C@@H](O)[C@@H]1C(C)(C)CC[C@@H]2OC3=O (stereo partly specified) | 14.8 |
| C=C1C(=O)[C@@]23C[C@@H]1C[C@H]1O[C@@H]4OC[C@]5([C@H](CCC(C)(C)[C@@H]45)OC2=O)[C@H]13 | 15.2 |

System: RAW264.7
Test: Inhibition of LPS-induced NO production in mouse RAW264.7 cells at 25 uM preincubated with compound followed by LPS challenge measured after 18 hrs by Griess method
Assay type: functional, cell-based
Conditions: not given
Procedure, shortened: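 RAW264.7 macrophages seeded at 2 × 10^5 cells/well and treated with serial compound dilutions (maximum 25 μM), then stimulated with LPS 1 μg/mL for 18 h. Supernatant nitrite measured with Griess reagents, absorbance 550 nm. MG-132 positive control. Viability checked in parallel by MTT to exclude cytotoxic interference.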

| Compound | IC50 [µM] |
| --- | --- |
| C=C1C(=O)[C@]23C[C@@H]1CC[C@H]2C12[C@H](OC)O[C@@H](O)[C@@H]1C(C)(C)CC[C@@H]2OC3=O (stereo partly specified) | 1.56 |
| C=C1C(=O)[C@]23C[C@@H]1CC[C@H]2C12[C@@H](OC)O[C@@H](O)[C@@H]1C(C)(C)CC[C@@H]2OC3=O (stereo partly specified) | 1.36 |
| C=C1C(=O)[C@]23C[C@@H]1CC[C@H]2C12C(O)O[C@@H](O)[C@@H]1C(C)(C)CC[C@@H]2OC3=O (stereo partly specified) | 7.42 |
| C=C1C(=O)[C@@]23C[C@@H]1C[C@H]1O[C@@H]4OC[C@]5([C@H](CCC(C)(C)[C@@H]45)OC2=O)[C@H]13 | 4.93 |

System: not listed separately
Test: Cytotoxicity against human HL60 cells assessed as cell viability after 48 hrs by MTS assay
Assay type: functional, cell-based
Conditions: HL-60, 48 h
Procedure, shortened: as §1

| Compound | IC50 [µM] |
| --- | --- |
| C=C1C(=O)[C@]23C[C@@H]1CC[C@H]2C12[C@H](OC)O[C@@H](O)[C@@H]1C(C)(C)CC[C@@H]2OC3=O (stereo partly specified) | 3.2 |
| C=C1C(=O)[C@]23C[C@@H]1CC[C@H]2C12[C@@H](OC)O[C@@H](O)[C@@H]1C(C)(C)CC[C@@H]2OC3=O (stereo partly specified) | 3.5 |
| C=C1C(=O)[C@]23C[C@@H]1CC[C@H]2C12C(O)O[C@@H](O)[C@@H]1C(C)(C)CC[C@@H]2OC3=O (stereo partly specified) | 16.8 |
| C=C1C(=O)[C@@]23C[C@@H]1C[C@H]1O[C@@H]4OC[C@]5([C@H](CCC(C)(C)[C@@H]45)OC2=O)[C@H]13 | 15.4 |

System: not listed separately
Test: Cytotoxicity against human HL60 cells assessed growth inhibition at 40 uM after 48 hrs by MTS assay relative to control
Assay type: functional
Conditions: HL-60, 48 h, read-out: GI
Procedure, shortened: (§2)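 Cultured in RPMI-1640 or DMEM with 10% FBS at 37 °C under 5% CO2. Cells seeded, given 12 h at 37 °C, then treated with compound at 40 μM for 48 h. Growth inhibition measured by MTS assay (formazan colorimetry).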

| Compound | inhibition of growth at 40 µM [%] |
| --- | --- |
| C=C1C(=O)[C@]23C[C@@H]1CC[C@H]2C12[C@H](OC)O[C@@H](O)[C@@H]1C(C)(C)CC[C@@H]2OC3=O (stereo partly specified) | > 50 |
| C=C1C(=O)[C@]23C[C@@H]1CC[C@H]2C12[C@@H](OC)O[C@@H](O)[C@@H]1C(C)(C)CC[C@@H]2OC3=O (stereo partly specified) | > 50 |
| C=C1C(=O)[C@]23C[C@@H]1CC[C@H]2C12C(O)O[C@@H](O)[C@@H]1C(C)(C)CC[C@@H]2OC3=O (stereo partly specified) | > 50 |
| C=C1C(=O)[C@@]23C[C@@H]1C[C@H]1O[C@@H]4OC[C@]5([C@H](CCC(C)(C)[C@@H]45)OC2=O)[C@H]13 | > 50 |

System: A549
Test: Cytotoxicity against human A549 cells assessed as cell viability after 48 hrs by MTS assay
Assay type: functional, cell-based
Conditions: A549, 48 h
Procedure, shortened: as §1

| Compound | IC50 [µM] |
| --- | --- |
| C=C1C(=O)[C@]23C[C@@H]1CC[C@H]2C12[C@H](OC)O[C@@H](O)[C@@H]1C(C)(C)CC[C@@H]2OC3=O (stereo partly specified) | 3.4 |
| C=C1C(=O)[C@]23C[C@@H]1CC[C@H]2C12[C@@H](OC)O[C@@H](O)[C@@H]1C(C)(C)CC[C@@H]2OC3=O (stereo partly specified) | 1.2 |
| C=C1C(=O)[C@]23C[C@@H]1CC[C@H]2C12C(O)O[C@@H](O)[C@@H]1C(C)(C)CC[C@@H]2OC3=O (stereo partly specified) | 39 |
| C=C1C(=O)[C@@]23C[C@@H]1C[C@H]1O[C@@H]4OC[C@]5([C@H](CCC(C)(C)[C@@H]45)OC2=O)[C@H]13 | 14 |

System: MCF7
Test: Cytotoxicity against human MCF7 cells assessed as cell viability after 48 hrs by MTS assay
Assay type: functional, cell-based
Conditions: MCF7, 48 h
Procedure, shortened: as §1

| Compound | IC50 [µM] |
| --- | --- |
| C=C1C(=O)[C@]23C[C@@H]1CC[C@H]2C12[C@H](OC)O[C@@H](O)[C@@H]1C(C)(C)CC[C@@H]2OC3=O (stereo partly specified) | 3.2 |
| C=C1C(=O)[C@]23C[C@@H]1CC[C@H]2C12[C@@H](OC)O[C@@H](O)[C@@H]1C(C)(C)CC[C@@H]2OC3=O (stereo partly specified) | 3.9 |
| C=C1C(=O)[C@]23C[C@@H]1CC[C@H]2C12C(O)O[C@@H](O)[C@@H]1C(C)(C)CC[C@@H]2OC3=O (stereo partly specified) | > 40 |
| C=C1C(=O)[C@@]23C[C@@H]1C[C@H]1O[C@@H]4OC[C@]5([C@H](CCC(C)(C)[C@@H]45)OC2=O)[C@H]13 | 14 |

System: not listed separately
Test: Cytotoxicity against human SMMC7721 cells assessed growth inhibition at 40 uM after 48 hrs by MTS assay relative to control
Assay type: functional
Conditions: SMMC-7721, 48 h, read-out: GI
Procedure, shortened: as §2

| Compound | inhibition of growth at 40 µM [%] |
| --- | --- |
| C=C1C(=O)[C@]23C[C@@H]1CC[C@H]2C12[C@H](OC)O[C@@H](O)[C@@H]1C(C)(C)CC[C@@H]2OC3=O (stereo partly specified) | > 50 |
| C=C1C(=O)[C@]23C[C@@H]1CC[C@H]2C12[C@@H](OC)O[C@@H](O)[C@@H]1C(C)(C)CC[C@@H]2OC3=O (stereo partly specified) | > 50 |
| C=C1C(=O)[C@]23C[C@@H]1CC[C@H]2C12C(O)O[C@@H](O)[C@@H]1C(C)(C)CC[C@@H]2OC3=O (stereo partly specified) | > 50 |
| C=C1C(=O)[C@@]23C[C@@H]1C[C@H]1O[C@@H]4OC[C@]5([C@H](CCC(C)(C)[C@@H]45)OC2=O)[C@H]13 | > 50 |

System: A549
Test: Cytotoxicity against human A549 cells assessed growth inhibition at 40 uM after 48 hrs by MTS assay relative to control
Assay type: functional
Conditions: A549, 48 h, read-out: GI
Procedure, shortened: as §2

| Compound | inhibition of growth at 40 µM [%] |
| --- | --- |
| C=C1C(=O)[C@]23C[C@@H]1CC[C@H]2C12[C@H](OC)O[C@@H](O)[C@@H]1C(C)(C)CC[C@@H]2OC3=O (stereo partly specified) | > 50 |
| C=C1C(=O)[C@]23C[C@@H]1CC[C@H]2C12[C@@H](OC)O[C@@H](O)[C@@H]1C(C)(C)CC[C@@H]2OC3=O (stereo partly specified) | > 50 |
| C=C1C(=O)[C@]23C[C@@H]1CC[C@H]2C12C(O)O[C@@H](O)[C@@H]1C(C)(C)CC[C@@H]2OC3=O (stereo partly specified) | > 50 |
| C=C1C(=O)[C@@]23C[C@@H]1C[C@H]1O[C@@H]4OC[C@]5([C@H](CCC(C)(C)[C@@H]45)OC2=O)[C@H]13 | > 50 |
